Reference: ChEMBL document CHEMBL3600347, “Syntheses and in Vitro Antiplasmodial Activity of Aminoalkylated Chalcones and Analogues” (J Nat Prod, 2015)
Blank lines part the entries; values can stand above or below the molecule they belong to.

Experiments:
[1] = system: Plasmodium falciparum; assay: Antiplasmodial activity chloroquinone-sensitive Plasmodium falciparum NF54 by parasite lactate dehydrogenase assay; assay type: functional, organism-based
Outline: (§1)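 Asexual erythrocytic P. falciparum stages kept in continuous culture (modified Trager–Jensen). Growth inhibition read by parasite lactate dehydrogenase assay (modified Makler). Samples run in triplicate on one or two separate occasions. IC50 from full dose–response curves by nonlinear curve fitting. Chloroquine served as internal standard to monitor conditions.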

[2] = system: Plasmodium falciparum; assay: Antiplasmodial activity chloroquinone-sensitive Plasmodium falciparum D10 by parasite lactate dehydrogenase assay; assay type: functional, organism-based; outline: as §1
[3] = system: Plasmodium falciparum; assay: Antiplasmodial activity chloroquinone-resistant Plasmodium falciparum Dd2 by parasite lactate dehydrogenase assay; assay type: functional, organism-based
Outline: (§2)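 Asexual erythrocyte-stage P. falciparum kept in continuous culture by a modified Trager–Jensen method. Growth inhibition was read by a modified Makler parasite lactate dehydrogenase assay. Samples were run in triplicate on one or two separate occasions, with chloroquine as internal standard. IC50 was taken from full dose–response curves by nonlinear curve fitting.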

[4] = system: CHO; assay: Cytotoxicity against CHO cells by MTT assay; assay type: cell-based, Cricetulus griseus
Outline: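 Chinese hamster ovary cells; viability by MTT assay (modified Mosmann). Samples prepared as for antiplasmodial testing. Emetine reference in every experiment, started at 100 μg/mL and serially diluted 10-fold in complete medium to six concentrations, lowest 0.001 μg/mL. IC50 from dose–response curves.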

[5] = Selectivity index, ratio of IC50 for CHO cells to IC50 for chloroquinone-sensitive Plasmodium falciparum D10; conditions: hamster, CHO cells versus Plasmodium falciparum D10
[6] = Selectivity index, ratio of IC50 for CHO cells to IC50 for chloroquinone-sensitive Plasmodium falciparum D10; assay type: toxicity, cell-based; conditions: hamster; for selectivity ratio: CHO cells versus Plasmodium falciparum D10, read-out: Ratio IC50; for Ratio IC50: cho
Outline: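 Selectivity index computed as CHO-cell IC50 (MTT) divided by P. falciparum IC50 from the pLDH assay, for a representative subset of compounds.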

[7] = system: Plasmodium falciparum; assay: Resistance index, ratio of IC50 for chloroquinone-resistant Plasmodium falciparum Dd2 to IC50 for chloroquinone-sensitive Plasmodium falciparum D10; assay type: functional
[8] = system: Plasmodium falciparum; assay: Antiplasmodial activity chloroquinone-resistant Plasmodium falciparum K1 by parasite lactate dehydrogenase assay; assay type: functional, organism-based; outline: as §2
[9] = system: Plasmodium falciparum; assay: Resistance index, ratio of IC50 for […] to IC50 for chloroquinone-[…] Plasmodium falciparum K1; assay type: functional

SMILES: c1ccc(CN2CCCCC2)cc1
IC50 ([1]; Plasmodium falciparum, NF54): > 5 µM

SMILES: Oc1ccccc1CN1CCCCC1
IC50 ([1]; Plasmodium falciparum, NF54): > 5 µM

SMILES: CCc1ccc(C(=O)/C=C/c2ccc(CN3CCCCC3)c(O)c2)cc1
IC50 ([2]; Plasmodium falciparum, D10): 0.14 µM
IC50 [3]: 0.21 µM
IC50 ([4]; Cricetulus griseus, CHO): 6.59 µM
selectivity ratio [5]: 47

SMILES: Oc1ccc(CCCc2ccc(C(F)(F)F)cc2)cc1CN1CCCCC1 [listing 1 of 2 here]
IC50 ([1]; Plasmodium falciparum, NF54): 0.28 µM

SMILES: Oc1cc(CCCc2ccc(CCCc3ccc(CN4CCCCC4)c(O)c3)cc2)ccc1CN1CCCCC1
IC50 ([1]; Plasmodium falciparum, NF54): 0.06 µM

SMILES: Cc1ccc(S(=O)(=O)Oc2cc(CCCc3ccc(F)cc3)ccc2CN2CCCCC2)cc1
IC50 ([1]; Plasmodium falciparum, NF54): > 2 µM

SMILES: O=C(/C=C/c1ccc(O)c(CN2CCCCC2)c1)c1ccc(C(F)(F)F)cc1
IC50 ([2]; Plasmodium falciparum, D10): 0.17 µM
IC50 [3]: 0.2 µM
IC50 ([4]; Cricetulus griseus, CHO): 8.22 µM
selectivity ratio [6]: 49

SMILES: O=C(/C=C/c1ccc(CN2CCCCC2)c(O)c1)c1ccc(Br)cc1
IC50 ([2]; Plasmodium falciparum, D10): 0.15 µM
IC50 [3]: 0.21 µM
IC50 ([4]; Cricetulus griseus, CHO): 7.27 µM
selectivity ratio [6]: 50

SMILES: O=C(/C=C/c1ccc(CN2CCCCC2)c(O)c1)c1ccc(F)cc1
IC50 ([2]; Plasmodium falciparum, D10): 0.1 µM
IC50 [3]: 0.71 µM
IC50 ([4]; Cricetulus griseus, CHO): 77.2 µM
selectivity ratio [6]: 796

SMILES: O=C(CCc1ccc(CN2CCCCC2)c(O)c1)c1cccs1
IC50 ([2]; Plasmodium falciparum, D10): 0.19 µM
IC50 [3]: 0.27 µM
IC50 ([4]; Cricetulus griseus, CHO): 168 µM
selectivity ratio [6]: 895

SMILES: COc1ccc(CCCc2ccc(CN3CCCCC3)c(O)c2)cc1
IC50 [2]: 0.21 µM
IC50 ([4]; cho): 69.8 µM
Ratio IC50 [6]: 332

SMILES: COc1ccc(CCCc2cc(O)c(CN3CCCCC3)cc2CN2CCCCC2)cc1
IC50 ([2]; Plasmodium falciparum, D10): 0.06 µM
IC50 [3]: 0.08 µM
Ratio IC50 [7]: 1.47
IC50 ([4]; Cricetulus griseus, CHO): 200 µM
selectivity ratio [6]: 3510

SMILES: Oc1ccc(CCCc2ccc(C(F)(F)F)cc2)cc1CN1CCCCC1 [listing 2 of 2 here]
IC50 ([2]; Plasmodium falciparum, D10): 0.01 µM
IC50 [3]: 0.03 µM
Ratio IC50 [7]: 5.8

SMILES: Oc1cc(CCCc2ccc(F)cc2)ccc1CN1CCCCC1
IC50 [2]: 0.07 µM

SMILES: Cc1ccc(CCCc2ccc(CN3CCCCC3)c(O)c2)cc1
IC50 ([2]; Plasmodium falciparum, D10): 0.09 µM
IC50 [3]: 0.27 µM
Ratio IC50 [7]: 3.06
IC50 ([4]; Cricetulus griseus, CHO): 4.95 µM
selectivity ratio [6]: 56

SMILES: Oc1cc(CCCc2cccs2)ccc1CN1CCCCC1
IC50 ([1]; Plasmodium falciparum, NF54): 0.05 µM
IC50 [8]: 0.02 µM
Ratio IC50 [9]: 0.48

SMILES: Oc1cc(CCCc2ccccc2)ccc1CN1CCCCC1
IC50 ([1]; Plasmodium falciparum, NF54): 0.14 µM

SMILES: Oc1cc(CCCc2ccccc2)ccc1CN1CCOCC1
IC50 ([1]; Plasmodium falciparum, NF54): 0.75 µM

SMILES: COc1ccc(CCCc2ccc(CN3CCCCC3)c(O)c2)cc1.Cl
IC50 [2]: 0.07 µM
IC50 [3]: 0.07 µM
Ratio IC50 [7]: 1
IC50 ([4]; cho): 211 µM
Ratio IC50 [6]: 3063

SMILES: Cl.Oc1cc(CCCc2ccc(F)cc2)ccc1CN1CCCCC1
IC50 [2]: 0.03 µM
IC50 [3]: 0.02 µM
Ratio IC50 [7]: 0.79
IC50 ([4]; Cricetulus griseus, CHO): 163 µM
selectivity ratio [6]: 5830

SMILES: Cl.Oc1cc(CCCc2ccccc2)ccc1CN1CCCCC1
IC50 ([2]; Plasmodium falciparum, D10): 0.02 µM
IC50 [3]: 0.03 µM
Ratio IC50 [7]: 1.35
IC50 ([4]; Cricetulus griseus, CHO): 162 µM
selectivity ratio [6]: 7030

SMILES: CCc1ccc(CN2CCCCC2)c(O)c1
IC50 ([1]; Plasmodium falciparum, NF54): 1.04 µM

SMILES: Oc1cc(CCCc2ccc(-c3ccccc3)cc2)ccc1CN1CCCCC1
IC50 ([1]; Plasmodium falciparum, NF54): 0.08 µM

SMILES: CC[C@H]1CN2CCc3cc(OC)c(OC)cc3[C@@H]2C[C@@H]1C[C@H]1NCCc2cc(OC)c(OC)cc21 [EMETINE]
IC50 ([4]; Cricetulus griseus, CHO): 0.03 µM

More lines, main results first:

IC50 [1]: 0.06 µM
SMILES: CCc1ccc(CCCc2ccc(CN3CCCCC3)c(O)c2)cc1 [listing 1 of 2 here]

IC50 ([1]; Plasmodium falciparum, NF54): > 4 µM
SMILES: NC(=O)c1ccc(CCCc2ccccc2)cc1

IC50 ([1]; Plasmodium falciparum, NF54): > 3 µM
SMILES: CC(C)Nc1ccc(CCCc2cccc(O)c2)cc1

IC50 ([1]; Plasmodium falciparum, NF54): 0.04 µM
SMILES: Oc1cc(CCCc2ccc3ccccc3c2)ccc1CN1CCCCC1

IC50 ([2]; Plasmodium falciparum, D10): 11.3 µM
SMILES: COc1ccc(C(=O)/C=C/c2cccc(O)c2)cc1

IC50 ([2]; Plasmodium falciparum, D10): 0.83 µM
SMILES: COc1ccc(C(=O)/C=C/c2ccc(CN3CCCCC3)c(O)c2)cc1
IC50 ([4]; Cricetulus griseus, CHO): 197 µM
selectivity ratio [6]: 237

IC50 ([2]; Plasmodium falciparum, D10): 6.54 µM
SMILES: O=C(/C=C/c1ccc(CN2CCCC2)c(O)c1)c1ccccc1

IC50 ([2]; Plasmodium falciparum, D10): 2.81 µM
SMILES: COc1ccc(C(=O)/C=C/c2cc(CN3CCCCC3)c(O)c(OC)c2)cc1

IC50 ([2]; Plasmodium falciparum, D10): 4.9 µM
SMILES: COc1ccc(C(=O)/C=C/c2ccc(CN3CCOCC3)c(O)c2)cc1

IC50 ([2]; Plasmodium falciparum, D10): 3.77 µM
SMILES: COc1ccc(C(=O)/C=C/c2ccc(O)c(CN3CCN(C)CC3)c2)cc1

IC50 ([2]; Plasmodium falciparum, D10): 5.75 µM
SMILES: COc1ccc(C(=O)/C=C/c2ccc(CN3CCCC3)c(O)c2)cc1

IC50 ([2]; Plasmodium falciparum, D10): 2.74 µM
SMILES: CCN1CCN(Cc2ccc(/C=C/C(=O)c3ccc(OC)cc3)cc2O)CC1

IC50 ([2]; Plasmodium falciparum, D10): 2.52 µM
SMILES: COc1ccc(C(=O)/C=C/c2ccc(CN(C)C)c(O)c2)cc1

IC50 ([2]; Plasmodium falciparum, D10): > 3 µM
SMILES: COc1ccc(C(=O)/C=C/c2ccc(O)c(CN(C)C)c2)cc1

IC50 ([2]; Plasmodium falciparum, D10): 1.37 µM
SMILES: O=C(/C=C/c1ccc(CN2CCCCC2)c(O)c1)c1ccccn1

IC50 ([2]; Plasmodium falciparum, D10): 2.42 µM
SMILES: O=C(/C=C/c1ccc(CN2CCCCC2)c(O)c1)c1ccc[nH]1

IC50 ([2]; Plasmodium falciparum, D10): 2.73 µM
SMILES: O=C(/C=C/c1ccc(CN2CCCCC2)c(O)c1)c1cccs1

IC50 ([2]; Plasmodium falciparum, D10): > 3 µM
SMILES: Cc1ccc(C(=O)/C=C/c2ccc(CN3CCCCC3)c(O)c2)cc1

IC50 ([1]; Plasmodium falciparum, NF54): 0.26 µM
SMILES: O=C(CCc1ccc(CN2CCCCC2)c(O)c1)c1ccc(F)cc1

IC50 ([2]; Plasmodium falciparum, D10): > 3 µM
SMILES: O=C(CCc1ccc(CN2CCCCC2)c(O)c1)c1ccc[nH]1

IC50 ([2]; Plasmodium falciparum, D10): > 30 µM
SMILES: COc1ccc(CCCc2cccc(O)c2)cc1

IC50 [1]: 0.18 µM
SMILES: CCc1ccc(CCCc2ccc(CN3CCCCC3)c(O)c2)cc1 [listing 2 of 2 here]
IC50 ([4]; Cricetulus griseus, CHO): 25.2 µM
selectivity ratio [5]: 138

IC50 ([1]; Plasmodium falciparum, NF54): 0.18 µM
SMILES: CC(C)Nc1ccc(CCCc2ccc(CN3CCCCC3)c(O)c2)cc1

IC50 ([1]; Plasmodium falciparum, NF54): 0.06 µM
SMILES: Oc1ccc(CCCc2ccccc2)cc1CN1CCCCC1

IC50 ([1]; Plasmodium falciparum, NF54): 2.81 µM
SMILES: Oc1cc(CCCc2ccccc2)ccc1CN1CCNCC1

IC50 ([1]; Plasmodium falciparum, NF54): 0.79 µM
SMILES: CN1CCN(Cc2ccc(CCCc3ccccc3)cc2O)CC1

IC50 ([1]; Plasmodium falciparum, NF54): 0.41 µM
SMILES: CCN1CCN(Cc2ccc(CCCc3ccccc3)cc2O)CC1

IC50 ([1]; Plasmodium falciparum, NF54): 0.04 µM
SMILES: Oc1cc(CCCc2ccccc2)ccc1CN1CCCC1

IC50 ([1]; Plasmodium falciparum, NF54): 0.09 µM
SMILES: CN(C)Cc1ccc(CCCc2ccccc2)cc1O

IC50 ([1]; Plasmodium falciparum, NF54): 1.71 µM
SMILES: CC(=O)CCc1ccc(CN2CCCCC2)c(O)c1

IC50 ([1]; Plasmodium falciparum, NF54): 0.12 µM
SMILES: Oc1cc(CCc2ccccc2)ccc1CN1CCCCC1

IC50 ([2]; Plasmodium falciparum, D10): 15.7 µM
SMILES: O=C(/C=C/c1cccc(O)c1)c1ccccc1 [3-HYDROXY CHALCONE]
